Screening data from PubChem.
An excerpt weighted towards active compounds, which were near 4% of everything screened.
S1P3 antag: antagonists of human S1P3 receptor; CHO S1P3 NFAT-BLA reporter, FRET fluorescence, antagonist mode; inhibition, % at 4.98 µM; 0.27% of 170,000 active; AID 485;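 active = inhibition above the plate cutoff, the mean inhibition of test wells on that plate plus 3 SD, cut at about 28% in these data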;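 note: cells challenged with S1P at its EC80 of 0.8 µM; blue over green emission ratio from cleaved BLA substrate after 4 h stimulation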
Target sequence (Q99500 whole entry, looked up): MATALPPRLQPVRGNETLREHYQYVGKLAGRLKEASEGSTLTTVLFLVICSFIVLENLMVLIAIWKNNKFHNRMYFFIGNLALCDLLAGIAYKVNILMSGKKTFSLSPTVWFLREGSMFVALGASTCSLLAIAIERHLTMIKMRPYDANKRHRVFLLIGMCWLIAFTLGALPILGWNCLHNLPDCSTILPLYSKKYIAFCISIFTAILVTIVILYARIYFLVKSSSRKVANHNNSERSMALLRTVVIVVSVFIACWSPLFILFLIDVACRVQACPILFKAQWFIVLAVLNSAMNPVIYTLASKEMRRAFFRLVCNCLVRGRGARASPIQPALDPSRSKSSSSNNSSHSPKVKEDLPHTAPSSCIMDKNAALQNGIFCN
CHOP inh: blocks CHOP induction under ER stress; CHO-K1 CHOP-promoter luciferase, tunicamycin-induced, 15-18 h; AID 2732; inhibition, % at 10 µM; 3.8% of 220,000 active;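 active = compounds that reduced the stress-induced luciferase reporter signal by more than about 70% of percent inhibition, limit read from the data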
Mdm2 ligase inh: inhibitors of human Mdm2 E3 ubiquitin ligase. Q00987. cell-based MDM2 ubiquitination luciferase reporter, 2 h; 0 = plate control, 100 = twice control, blank-subtracted. signal enhancement, % at 5 µM. 0.11% of 210,000 active. AID 1230;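 active = signal enhancement of 30% or more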;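 note: luminescence tracks abundance of the self-degrading MDM2-luciferase fusion protein; higher signal means inhibition of MDM2 E3 ligase activity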
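Test system: mammalian cells stably expressing self-ubiquitinating, self-degrading MDM2 E3–luciferase fusion; Amount: 2000 cells in each well; Medium: DMEM; Schedule: 4 h settle plus 2 h compound, 37 °C; Technique: SteadyLite luciferase luminescence after 15 min room-temperature reagent incubation; Benchmarks: plate control and blank wells.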
Hsp70 activator: switches on Hsp70 transcription. HeLa Hsp70 promoter luciferase reporter, luminescence; scaled: vehicle 0, proteasome-inhibitor control 100%. activation, % at 10 µM. 0.04% of 200,000 active;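 active = activation above the mean across all tested compounds plus 3 SD, cutoff set per campaign, cut at about 5.5% in these data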
Numbers stand for hits.

What do the screens show for `O=C(Nc1nc(-c2ccccc2)cs1)C1CCCO1` (configuration not stated)?
CHOP inh: inactive; Mdm2 ligase inh: inactive; Hsp70 activator: inactive

What do the screens show for `Cc1cccc2cc(-c3ccccc3)c(-c3ccccc3)c[n+]12`?
S1P3 antag: inactive; CHOP inh: inactive; Mdm2 ligase inh: inactive; Hsp70 activator: inactive

How did CCC(=O)N1CCN(c2ccccc2NC(=O)Cc2ccc(Cl)cc2)CC1 do in these assays?
S1P3 antag: inactive; CHOP inh: inactive; Mdm2 ligase inh: inactive; Hsp70 activator: inactive

How did Cc1cc(C)nc(Nc2n[nH]c(COc3ccc4ccccc4c3)n2)n1 do in these assays?
CHOP inh: 87; Mdm2 ligase inh: inactive; Hsp70 activator: inactive

What do the screens show for `COc1ccc(C(=O)NCCSC2CCCCC2)cc1`?
S1P3 antag: inactive; CHOP inh: inactive; Mdm2 ligase inh: 41; Hsp70 activator: inactive

What do the screens show for `Cc1ccc(-c2nc3ccccc3o2)cc1NC(=S)NC(=O)c1cccs1`?
CHOP inh: 81.6; Mdm2 ligase inh: inactive; Hsp70 activator: inactive

How did CCc1cc(C(=O)Cc2ccc(F)cc2)c(O)cc1O do in these assays?
S1P3 antag: inactive; CHOP inh: inactive; Mdm2 ligase inh: inactive; Hsp70 activator: inactive

What do the screens show for `O=Cc1ccc(N2CCCC2)c([N+](=O)[O-])c1`?
S1P3 antag: inactive; CHOP inh: inactive; Mdm2 ligase inh: inactive; Hsp70 activator: inactive

What do the screens show for `OC(CNCCC1C=Nc2ccccc21)Cn1c2ccc(Cl)cc2c2cc(Cl)ccc21` (configuration not stated)?
S1P3 antag: inactive; CHOP inh: 109; Mdm2 ligase inh: inactive; Hsp70 activator: inactive

Results for Clc1ccc(/C=N/c2c(-c3ccc(Cl)cc3)nc3n2CCS3)cc1 ?
CHOP inh: inactive; Mdm2 ligase inh: inactive; Hsp70 activator: inactive

How did Cc1cc2cc(CNC(=O)Nc3cccc(Cl)c3)ccc2n1C do in these assays?
CHOP inh: inactive; Mdm2 ligase inh: inactive; Hsp70 activator: inactive

What do the screens show for `O=C(CC1S/C(=N/N=C/c2cccs2)NC1=O)Nc1ccc(Cl)cc1` (configuration not stated)?
S1P3 antag: inactive; CHOP inh: 94; Mdm2 ligase inh: inactive; Hsp70 activator: inactive

Results for Cc1ccc(CS(=O)(=O)CCC(=O)NCCCN2CCCC2)cc1 ?
S1P3 antag: 82; CHOP inh: inactive; Mdm2 ligase inh: inactive; Hsp70 activator: inactive

What do the screens show for `Cc1ccc(S(=O)(=O)N=C2SCCCS2)cc1`?
S1P3 antag: inactive; CHOP inh: inactive; Mdm2 ligase inh: inactive; Hsp70 activator: inactive

Results for CCOc1cc(N2CCOCC2)c(OCC)cc1NC(=O)COC(=O)c1cccc2ccccc12 ?
S1P3 antag: inactive; CHOP inh: inactive; Mdm2 ligase inh: inactive; Hsp70 activator: inactive

Results for O=[N+]([O-])c1ccc(COc2ccc(-c3[nH]ncc3-c3ccc(Cl)cc3)c(O)c2)cc1 ?
S1P3 antag: inactive; CHOP inh: 82; Mdm2 ligase inh: inactive; Hsp70 activator: inactive

Results for COc1cccc(C(=O)c2sc(NC(C)C)nc2N)c1 ?
CHOP inh: 91; Mdm2 ligase inh: inactive; Hsp70 activator: inactive

What do the screens show for `CC(C)NC(=S)N/N=C/c1cccs1`?
CHOP inh: inactive; Mdm2 ligase inh: inactive; Hsp70 activator: inactive

What do the screens show for `COc1cc2nc(SCc3ccc(C(F)(F)F)cc3)n(Cc3cccs3)c(=N)c2cc1OC`?
CHOP inh: inactive; Mdm2 ligase inh: inactive; Hsp70 activator: inactive

How did Cc1cccc(C)c1NC(=O)COC(=O)c1cccnc1 do in these assays?
S1P3 antag: inactive; CHOP inh: inactive; Mdm2 ligase inh: inactive; Hsp70 activator: inactive

How did CCOC(=O)CN(C(=O)CSc1nnc2c(n1)[nH]c1c(C)cc(C)cc12)c1ccccc1 do in these assays?
CHOP inh: 82; Mdm2 ligase inh: inactive; Hsp70 activator: inactive

What do the screens show for `Cc1ccc(C)c(N2CCN(C(=O)c3ccc(NS(=O)(=O)c4c(C)noc4C)cc3)CC2)c1`?
S1P3 antag: inactive; CHOP inh: 72; Mdm2 ligase inh: inactive; Hsp70 activator: inactive

How did Cc1cccc(NC(=O)CN2C(=O)NC(Cc3ccccc3)C2=O)c1 (configuration not stated) do in these assays?
CHOP inh: inactive; Mdm2 ligase inh: inactive; Hsp70 activator: inactive

How did Cc1ccc(C)c(NC(=S)NC(NC(=O)Cc2cccc3ccccc23)C(Cl)(Cl)Cl)c1 (configuration not stated) do in these assays?
CHOP inh: 79; Mdm2 ligase inh: inactive; Hsp70 activator: inactive

How did CCCc1ccc(C(=O)NNc2ccc(F)cc2)cc1 do in these assays?
S1P3 antag: inactive; CHOP inh: inactive; Mdm2 ligase inh: inactive

How did O=c1c(O)c(-c2ccc3c(c2)OCO3)oc2ccccc12 do in these assays?
S1P3 antag: inactive; CHOP inh: 74; Mdm2 ligase inh: inactive; Hsp70 activator: inactive

What do the screens show for `CCOC(=O)C1CCCN(c2nc(C)nc3c2oc2ccccc23)C1` (configuration not stated)?
CHOP inh: inactive; Mdm2 ligase inh: inactive; Hsp70 activator: inactive

Results for C=CCn1c(=O)c2c(C)c(C)sc2n2c(Nc3ccccc3)nnc12 ?
S1P3 antag: inactive; CHOP inh: inactive; Mdm2 ligase inh: inactive; Hsp70 activator: inactive

Results for CCOC(=O)NC(NCc1cccc(C(F)(F)F)c1)(C(F)(F)F)C(F)(F)F ?
S1P3 antag: inactive; CHOP inh: inactive; Mdm2 ligase inh: inactive; Hsp70 activator: inactive

What do the screens show for `CCOc1cc(N2CCOCC2)c(OCC)cc1NC(=O)CN1C(=O)NC2(CCc3ccccc32)C1=O` (configuration not stated)?
CHOP inh: inactive; Mdm2 ligase inh: inactive; Hsp70 activator: inactive

How did O=C(COC(=O)/C=C/C(=O)OCC(=O)Nc1ccccc1F)Nc1ccccc1F do in these assays?
S1P3 antag: inactive; CHOP inh: inactive; Mdm2 ligase inh: inactive

What do the screens show for `Cc1ccc(-c2ccc(/C=N/N3C(=O)C4C5C=CC(CC5)C4C3=O)o2)c([N+](=O)[O-])c1` (configuration not stated)?
CHOP inh: 89; Mdm2 ligase inh: inactive; Hsp70 activator: inactive

Results for CC(C)c1cc(Br)ccc1OCCCN1C(=O)NC(C)(C)C1=O ?
CHOP inh: 73; Mdm2 ligase inh: inactive; Hsp70 activator: inactive

How did COCCNc1nc2nonc2nc1N(C)Cc1cccc2cnccc12 do in these assays?
S1P3 antag: inactive; CHOP inh: inactive; Mdm2 ligase inh: 48; Hsp70 activator: inactive

How did Cc1occc1C(=O)N/N=C/c1ccc(OCc2ccccc2)cc1 do in these assays?
S1P3 antag: inactive; CHOP inh: 71; Mdm2 ligase inh: inactive

What do the screens show for `Nc1ccccc1SSc1ccccc1N`?
S1P3 antag: inactive; CHOP inh: inactive

Results for CN(Cc1ccccc1NS(=O)(=O)c1ccc2ccccc2c1)C1CCCCC1 ?
S1P3 antag: inactive; CHOP inh: inactive; Mdm2 ligase inh: inactive; Hsp70 activator: inactive

What do the screens show for `CC(O)CNc1nc2c(c(=O)n(Cc3ccc(Cl)c(Cl)c3)c(=O)n2C)n1C` (configuration not stated)?
S1P3 antag: inactive; CHOP inh: 78; Mdm2 ligase inh: inactive

How did CC(C)(C)C1CCc2onc(C(=O)Nc3cnn(Cc4ccc(F)cc4)c3)c2C1 (configuration not stated) do in these assays?
S1P3 antag: inactive; CHOP inh: 86; Mdm2 ligase inh: inactive; Hsp70 activator: inactive
